Source: ChEMBL document CHEMBL1811899, “Synthesis and evaluation of novel 2-butyl-4-chloro-1-methylimidazole embedded chalcones and pyrazoles as angiotensin converting enzyme (ACE) inhibitors” (Bioorg Med Chem, 2011)
Activity calls are given as the source filed them. No cut-off for these calls is given here.

Assays:
[1] = target: T1, Angiotensin-converting enzyme (Oryctolagus cuniculus) (UniProt P12822); assay: (§1) Inhibition of rabbit lung ACE assessed as reduction in hippuryl-histidyl-leucine substrate by colorimetric assay
T1 sequence (whole entry): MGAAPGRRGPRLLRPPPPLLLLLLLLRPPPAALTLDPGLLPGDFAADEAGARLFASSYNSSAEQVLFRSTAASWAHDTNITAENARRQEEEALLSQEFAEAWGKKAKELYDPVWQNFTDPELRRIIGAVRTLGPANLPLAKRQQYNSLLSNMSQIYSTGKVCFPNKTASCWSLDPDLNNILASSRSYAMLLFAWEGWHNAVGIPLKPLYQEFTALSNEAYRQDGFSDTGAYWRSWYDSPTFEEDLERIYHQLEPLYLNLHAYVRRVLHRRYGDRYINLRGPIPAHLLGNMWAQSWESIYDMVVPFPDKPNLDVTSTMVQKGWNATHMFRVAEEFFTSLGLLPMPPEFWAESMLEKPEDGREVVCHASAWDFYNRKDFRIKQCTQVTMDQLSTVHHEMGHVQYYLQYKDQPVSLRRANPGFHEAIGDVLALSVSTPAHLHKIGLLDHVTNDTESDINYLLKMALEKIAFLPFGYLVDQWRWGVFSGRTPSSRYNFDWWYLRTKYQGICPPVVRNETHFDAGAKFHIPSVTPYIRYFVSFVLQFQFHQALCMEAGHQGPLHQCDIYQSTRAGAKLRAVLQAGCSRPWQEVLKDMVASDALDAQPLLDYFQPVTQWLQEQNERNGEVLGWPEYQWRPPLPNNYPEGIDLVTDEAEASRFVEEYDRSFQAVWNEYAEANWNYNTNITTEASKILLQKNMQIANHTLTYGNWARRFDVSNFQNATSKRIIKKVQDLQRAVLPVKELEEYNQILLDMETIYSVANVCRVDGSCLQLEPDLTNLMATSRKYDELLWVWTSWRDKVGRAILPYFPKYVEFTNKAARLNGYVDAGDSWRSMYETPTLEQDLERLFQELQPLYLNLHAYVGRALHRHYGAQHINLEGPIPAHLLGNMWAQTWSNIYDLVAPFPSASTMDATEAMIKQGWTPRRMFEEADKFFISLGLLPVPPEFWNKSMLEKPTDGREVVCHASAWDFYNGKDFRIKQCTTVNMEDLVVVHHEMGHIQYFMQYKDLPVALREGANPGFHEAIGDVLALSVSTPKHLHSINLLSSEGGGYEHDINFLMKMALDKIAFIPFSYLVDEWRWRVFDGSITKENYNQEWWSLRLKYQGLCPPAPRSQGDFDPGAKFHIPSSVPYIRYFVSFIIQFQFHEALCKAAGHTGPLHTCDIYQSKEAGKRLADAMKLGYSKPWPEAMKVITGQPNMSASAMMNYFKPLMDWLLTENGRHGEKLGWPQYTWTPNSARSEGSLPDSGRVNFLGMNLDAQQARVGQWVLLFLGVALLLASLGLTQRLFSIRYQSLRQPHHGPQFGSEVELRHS
Summary of the method: (§2)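 ACE came from a rabbit lung homogenate in 0.05 M sodium borate, pH 8.2, 0.3 M NaCl, 0.5% Triton X-100 at 4 °C, centrifuged. Enzyme was preincubated with compound for 10 min at 37 °C, then run for 30 min at 37 °C with 5 mM HHL stock in borate/NaCl buffer. Hippuric acid was derivatised with pyridine and benzenesulfonyl chloride and read at 410 nm. IC50 was taken from % inhibition versus concentration curves; means of three experiments.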

[2] = target: T2, Angiotensin-converting enzyme (Oryctolagus cuniculus, UniProt P12822); assay: as §1; summary of the method: as §2
T2 sequence (P12822 whole entry): T1 sequence (whole entry)

[3] = target: T1, Angiotensin-converting enzyme (Oryctolagus cuniculus); assay: Inhibition of rabbit lung ACE assessed as reduction in hippuryl-histidyl-leucine substrate at 3 uM by colorimetric assay
Summary of the method: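 Rabbit lung homogenised (1 g in 10 mL of 0.05 M sodium borate, pH 8.2, with 0.3 M NaCl and 0.5% Triton X-100, 4 °C) and centrifuged to give the ACE source. Enzyme and test solution preincubated 10 min at 37 °C. The reaction was started with borate/NaCl buffer plus 5 mM HHL stock and run 30 min at 37 °C. Released hippuric acid was reacted with pyridine and benzenesulfonyl chloride, and the yellow product read at 410 nm. Inhibition% = 100 − (T/C)×100.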

| SMILES | inhibition [1] | IC50 [2] [µM] | inhibition [3] |
| --- | --- | --- | --- |
| CCCCc1nc(Cl)c(/C=C/C(=O)c2ccc3sc4ccccc4c3c2)n1C | Dose-dependent effect | 2.68 |  |
| CCCCc1nc(Cl)c(/C=C/C(=O)c2ccc([N+](=O)[O-])cc2)n1C |  |  | Active |
| CCCCc1nc(Cl)c(/C=C/C(=O)c2ccc(Br)s2)n1C |  |  | Active |
| CCCCc1nc(Cl)c(/C=C/C(=O)c2ccc3c(c2)c2ccccc2n3C)n1C |  |  | Active |
| CCCCc1nc(Cl)c(/C=C/C(=O)c2cccnc2)n1C |  |  | Active |
| CCCCc1nc(Cl)c(C2CC(c3ccc(Cl)s3)=NN2C(C)=O)n1C (stereo not given) |  | 1800 |  |
| O=C(/C=C/c1ccc(O)c(O)c1)c1ccc(O)cc1O [BUTEIN] |  | 730 |  |
| CCCCc1nc(Cl)c(/C=C/C(=O)c2ccccc2)n1C |  |  | Active |
| CCCCc1nc(Cl)c(/C=C/C(=O)c2ccc3ccccc3c2)n1C |  |  | Active |
| CCCCc1nc(Cl)c(/C=C/C(=O)c2cccc(Br)n2)n1C |  |  | Active |
| CCCCc1nc(Cl)c(/C=C/C(=O)c2ccco2)n1C |  |  | Active |
| CCCCc1nc(Cl)c(/C=C/C(=O)c2ccc3oc4ccccc4c3c2)n1C |  |  | Active |
| CCCCc1nc(Cl)c(/C=C/C(=O)c2ccc(OC)cc2)n1C |  |  | Active |
| CCCCc1nc(Cl)c(C2CC(c3ccc4sc5ccccc5c4c3)=NN2C(C)=O)n1C (stereo not given) |  | 2010 |  |
| CCCCc1nc(Cl)c(/C=C/C(=O)c2ccc(C)cc2)n1C |  |  | Active |
| CCCCc1nc(Cl)c(C2CC(c3cc(OC)c(OC)c(OC)c3)=NN2C(C)=O)n1C (stereo not given) |  | 2120 |  |
| CCCCc1nc(Cl)c(/C=C/C(=O)c2cccc3ccccc23)n1C |  |  | Active |
| CCCCc1nc(Cl)c(C2CC(c3ccc(OC)cc3)=NN2C(C)=O)n1C (stereo not given) |  | 2330 |  |
| CCCCc1nc(Cl)c(/C=C/C(=O)c2cccs2)n1C |  |  | Active |
| CCCCc1nc(Cl)c(/C=C/C(=O)c2ccc[nH]2)n1C | Dose-dependent effect | 2.24 |  |
| CCCCc1nc(Cl)c(/C=C/C(=O)c2cc(OC)c(OC)c(OC)c2)n1C |  |  | Active |
| CCCCc1nc(Cl)c(/C=C/C(=O)c2ccc(Cl)s2)n1C | Dose-dependent effect | 3.6 | Active |
| CCCCc1nc(Cl)c(C2CC(c3ccc([N+](=O)[O-])cc3)=NN2C(C)=O)n1C (stereo not given) |  | 2220 |  |
| O=c1cc(-c2ccc(O)cc2)oc2cc(O)cc(O)c12 [APIGENIN] |  | 280 |  |
| CCCCc1nc(Cl)c(C2CC(c3cccc4ccccc34)=NN2C(C)=O)n1C (stereo not given) |  |  | inactive |
| CCCCc1nc(Cl)c(C2CC(c3ccco3)=NN2C(C)=O)n1C (stereo not given) |  | 2350 |  |
